Data on 16 compounds can be found in ChEMBL document CHEMBL1134651, “Acyl substitution at the ortho position of anilides enhances oral bioavailability of thiophene sulfonamides: TBC3214, an ETA selective endothelin antagonist” (J Med Chem, 2001).

Structures are written as SMILES.

The nature of data set [1]: Oral absorption expressed as peak plasma conc (Cmax) after oral dosing of 50 mg/kg in rat. Type of data set: ADME, organism-based. Set-up: dose 50 mg/kg, route oral. The method in brief:
(§1)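 Rats given compound orally at 50 mg/kg. Serial 200 μL blood samples drawn from the tail vein into heparin-coated microhematocrit tubes at selected times. Red cells removed at once by centrifugation; plasma stored at -80 °C, proteins precipitated with acetonitrile, drug measured by HPLC. Absorption reported as peak plasma concentration (Cmax) and AUC extrapolated to infinity.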

Data set [2] in a line: Oral absorption expressed as Area under curve was determined. Set-up: concentration or dose not given beside the values. Type of data set: ADME. Put shortly: as §1
Data set [3] deals with T1, Endothelin-1 receptor (Homo sapiens, UniProt P25101).
T1 sequence (P25101 whole entry): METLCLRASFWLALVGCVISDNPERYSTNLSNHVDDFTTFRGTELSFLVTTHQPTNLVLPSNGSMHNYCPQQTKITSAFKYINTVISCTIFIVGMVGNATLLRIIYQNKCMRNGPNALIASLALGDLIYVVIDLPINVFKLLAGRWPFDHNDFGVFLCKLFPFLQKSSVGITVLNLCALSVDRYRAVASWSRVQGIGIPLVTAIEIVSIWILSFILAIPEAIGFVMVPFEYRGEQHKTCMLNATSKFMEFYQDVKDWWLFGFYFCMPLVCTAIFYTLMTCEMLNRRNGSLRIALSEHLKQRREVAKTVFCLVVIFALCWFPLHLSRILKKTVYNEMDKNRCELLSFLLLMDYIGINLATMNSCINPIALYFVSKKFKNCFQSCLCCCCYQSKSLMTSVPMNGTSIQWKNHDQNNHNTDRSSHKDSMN
As to the kind of experiment: Inhibitory concentration was determined against selective Endothelin A receptor.

Data set [4] addresses Endothelin receptor, ET-A/ET-B (Homo sapiens) (UniProt P24530+P25101). As to the kind of experiment: Relative affinity for human ETA over ETB receptors. Type of data set: protein assay.
Data set [5] is described as follows: Oral bioavailability in rat. The class given is ADME, organism-based. As to conditions: in vivo.
Data set [6] in a line: Oral bioavailability was evaluated in cat. The class given is ADME, organism-based, Felis catus. Conditions: in vivo.
Data set [7] in a line: Oral bioavailability was evaluated in dog. The class given is ADME, organism-based, Canis lupus familiaris. As to conditions: in vivo.
A short description of data set [8]: Half life period in plasma was determined. Type of data set: ADME, cell-free.

Endothelin receptor, ET-A/ET-B (Homo sapiens), sequence (P24530 whole entry, looked up, one chain of several): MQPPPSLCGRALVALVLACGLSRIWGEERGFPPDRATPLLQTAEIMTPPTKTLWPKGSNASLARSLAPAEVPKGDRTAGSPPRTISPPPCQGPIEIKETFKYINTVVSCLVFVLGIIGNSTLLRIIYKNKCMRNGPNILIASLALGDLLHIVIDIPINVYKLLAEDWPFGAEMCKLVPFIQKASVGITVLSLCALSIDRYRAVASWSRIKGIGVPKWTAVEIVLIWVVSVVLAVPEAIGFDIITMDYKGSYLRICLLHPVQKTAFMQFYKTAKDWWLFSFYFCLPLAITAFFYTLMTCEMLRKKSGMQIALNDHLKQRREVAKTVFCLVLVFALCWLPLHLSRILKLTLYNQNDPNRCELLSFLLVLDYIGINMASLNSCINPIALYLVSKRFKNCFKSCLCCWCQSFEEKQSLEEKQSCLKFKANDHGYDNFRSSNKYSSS

`Cc1cc(C)c(NC(=O)c2sccc2S(=O)(=O)Nc2onc(C)c2Cl)c(C(=O)C(C)C)c1` showed a Cmax in data set [1] of 59200 ng/mL. The compound further returned an AUC in data set [2] of 298 µg·h/mL. Besides, in data set [3], the midpoint of inhibition, the IC50, lay at 0.12 nM. Besides, in data set [4], the Selectivity amounted to 14000.
The matching figures for `Cc1cc(C)c(CC(=O)c2sccc2S(=O)(=O)Nc2onc(C)c2Cl)c(C)c1O`: 2600 ng/mL, 15.8 µg·h/mL, 0.14 nM and 10800.
The matching figures for `Cc1cc(C)c(NC(=O)c2sccc2S(=O)(=O)Nc2onc(C)c2Cl)c(C)c1O`: 48200 ng/mL, 118 µg·h/mL, 0.19 nM and 10900.
The matching figures for `Cc1cc(C)c(NC(=O)c2sccc2S(=O)(=O)Nc2onc(C)c2Cl)c(C)c1`: 35900 ng/mL, 103 µg·h/mL, 0.17 nM and 7000.
`Cc1noc(NS(=O)(=O)c2ccsc2C(=O)Nc2ccc3c(c2)OCO3)c1Br` displayed a Selectivity in data set [4] of 500.
In data set [5], `Cc1noc(NS(=O)(=O)c2ccsc2C(=O)Nc2cc3c(cc2C#N)OCO3)c1Cl` yielded a bioavailability of 8%. Also, the Selectivity in data set [4] was 12000.
The matching figures for `CC(=O)c1cc2c(cc1NC(=O)c1sccc1S(=O)(=O)Nc1onc(C)c1Cl)OCO2`: 27% and 3000.
Take `Cc1cc(C)c(NC(=O)c2sccc2S(=O)(=O)Nc2onc(C)c2Cl)c(C)c1CC#N`: the concentration in data set [1] peaked (Cmax) at 42000 ng/mL. In addition, the AUC in data set [2] worked out at 59.9 µg·h/mL. The Selectivity in data set [4] was determined as 32900.
In turn, `Cc1cc2c(cc1CC(=O)c1sccc1S(=O)(=O)Nc1onc(C)c1Cl)OCO2` gave a Selectivity in data set [4] of 7000.
The same measure, in the same setting: then `Cc1ccc(NC(=O)c2sccc2S(=O)(=O)Nc2onc(C)c2Cl)cc1`, with 940.
Compound `CCc1cc(C)cc(C)c1NC(=O)c1sccc1S(=O)(=O)Nc1onc(C)c1Cl` showed a Cmax in data set [1] of 21800 ng/mL. Besides, the AUC in data set [2] worked out at 47 µg·h/mL. In addition, the IC50 in data set [3] worked out at 0.43 nM.
In the case of `Cc1cc(C)c(NC(=O)c2sccc2S(=O)(=O)Nc2noc(C)c2Cl)c(C)c1CC#N`, the Cmax in data set [1] was determined as 53900 ng/mL. The compound further gave an AUC in data set [2] of 171 µg·h/mL. In addition, the IC50 in data set [3] was 0.1 nM. The compound further had a Selectivity in data set [4] of 8500.
The compound `CC(=O)c1cc(C)cc(C)c1NC(=O)c1sccc1S(=O)(=O)Nc1onc(C)c1Cl` had a Cmax in data set [1] of 57600 ng/mL. Further, the AUC in data set [2] is 272 µg·h/mL. For the same compound, the results for the bioavailability in data set [5], in data set [6] and in data set [7] were 25%, 42% and 70%, respectively. The compound further gave a half-life in data set [8] of 240 min. The same compound returned an IC50 in data set [3] of 0.04 nM. Besides, in data set [4], the Selectivity was determined as 442000.
Consider `Cc1cc2c(cc1CC(=O)c1sccc1S(=O)(=O)Nc1onc(C)c1C)OCO2`, for which the bioavailability in data set [5] is around 100%. This compound also showed a Selectivity in data set [4] of 10000.
Regarding `Cc1noc(NS(=O)(=O)c2ccsc2C(=O)Cc2ccc3c(c2)OCO3)c1Cl`, the Selectivity in data set [4] stood at 300.
In turn, `Cc1cc(C)c(NC(=O)c2sccc2S(=O)(=O)Nc2onc(C)c2C)c(C)c1CC#N` yielded a Cmax in data set [1] of 13000 ng/mL. In data set [2], this compound returned an AUC of 45.8 µg·h/mL. Further, in data set [3], inhibition was half-maximal at 0.17 nM (IC50). The Selectivity in data set [4] was determined as 14600.
